Laboratory results taken from ChEMBL document CHEMBL3603779, “Identification and Optimization of Benzimidazole Sulfonamides as Orally Bioavailable Sphingosine 1-Phosphate Receptor 1 Antagonists with in Vivo Activity” (J Med Chem, 2015).
Calls of active or inactive are those of the source. No cut-off for these calls is given here.

What was measured:
Calu-6 [1] = experiment: Increase in pulmonary vascular permeability in tumor of human Calu6 cells xenografted NCr mouse assessed as induction of capillary leakage in at 20 mg/kg, po by Evans blue dye assay; assay type: functional, organism-based
[2] = Oral bioavailability in beagle dog at 10 mg/kg by LCMS/MS method; assay type: ADME, organism-based, Canis lupus familiaris; settings: in vivo
Mus musculus [3] = experiment: Increase in pulmonary vascular permeability in NCr mouse lung assessed as induction of capillary leakage in at 20 mg/kg, po administered a single oral dose by Evans blue dye assay; assay type: functional, organism-based
Summary of the method: (§1)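 Female NCr nude mice (4 per cohort) given a single oral dose, 20 or 50 mg/kg, or vehicle (0.5% HPMC, 0.1% Tween 80). Evans blue dye (20 mg/kg) injected 1 h later. After 30 min, mice anesthetized and perfused with 0.9% saline; lung dye measured by spectrophotometry and normalized to vehicle-treated animals.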

[4] = target: Voltage-gated inwardly rectifying potassium channel KCNH2 (Homo sapiens, UniProt Q12809)
Calu-6 [5] = experiment: Antitiumor activity against human Calu6 cells xenografted in NCr mouse assessed as tumor growth at 20 mg/kg, po bid dosed on day 13 to 32
[6] = Half life in Han Wistar rat at 3 mg/kg, iv by LCMS/MS method; assay type: ADME, organism-based; settings: in vivo
[7] = Clearance in beagle dog at 2.5 mg/kg, iv by LCMS/MS method; assay type: ADME, organism-based, Canis lupus familiaris; settings: in vivo
[8] = Cmax in beagle dog at 10 mg/kg, po by LCMS/MS method; assay type: ADME, organism-based, Canis lupus familiaris; design: dose 10 mg/kg, route oral; settings: in vivo
[9] = Half life in beagle dog at 2.5 mg/kg, iv by LCMS/MS method; assay type: ADME, organism-based, Canis lupus familiaris; settings: in vivo
COLO 205 [10] = experiment: Increase in pulmonary vascular permeability in tumor of human COLO205 cells xenografted NCr mouse assessed as induction of capillary leakage in at 20 mg/kg, po by Evans blue dye assay; assay type: functional, organism-based
[11] = Clearance in Han Wistar rat at 3 mg/kg, iv by LCMS/MS method; assay type: ADME, organism-based; settings: in vivo
[12] = Clearance in Han Wistar rat at 4 mg/kg, iv by LCMS/MS method; assay type: ADME, organism-based; settings: in vivo
[13] = Volume of distribution at steady state in Han Wistar rat at 4 mg/kg, iv by LCMS/MS method; assay type: ADME, organism-based; settings: in vivo, read-out: Vdss
Mus musculus [14] = experiment: Increase in pulmonary vascular permeability in NCr mouse lung assessed as induction of capillary leakage in at 50 mg/kg, po administered a single oral dose by Evans blue dye assay; assay type: functional, organism-based; summary of the method: as §1
COLO 205 [15] = experiment: Increase in pulmonary vascular permeability in tumor of human COLO205 cells xenografted NCr mouse assessed as induction of capillary leakage in at 50 mg/kg, po by Evans blue dye assay; assay type: functional, organism-based
[16] = Half life in Han Wistar rat at 4 mg/kg, iv by LCMS/MS method; assay type: ADME, organism-based; settings: in vivo
[17] = Volume of distribution at steady state in beagle dog at 2 mg/kg, iv by LCMS/MS method; assay type: ADME, organism-based, Canis lupus familiaris; settings: in vivo, read-out: Vdss
[18] = Clearance in beagle dog at 2 mg/kg, iv by LCMS/MS method; assay type: ADME, organism-based, Canis lupus familiaris; settings: in vivo
Calu-6 [19] = experiment: Increase in pulmonary vascular permeability in tumor of human Calu6 cells xenografted NCr mouse assessed as induction of capillary leakage in at 50 mg/kg, po by Evans blue dye assay; assay type: functional, organism-based
[20] = Oral bioavailability in beagle dog at 5 mg/kg by LCMS/MS method; assay type: ADME, organism-based, Canis lupus familiaris; settings: in vivo
[21] = Half life in beagle dog at 2 mg/kg, iv by LCMS/MS method; assay type: ADME, organism-based, Canis lupus familiaris; settings: in vivo
[22] = Cmax in beagle dog at 5 mg/kg, po by LCMS/MS method; assay type: ADME, organism-based, Canis lupus familiaris; design: dose 5 mg/kg, route oral; settings: in vivo
[23] = Antitiumor activity against human Calu6 cells xenografted in NCr mouse assessed as tumor growth at 50 mg/kg, po bid dosed on day 11 to 33; assay type: functional; settings: Calu-6, po, read-out: GI
Summary of the method: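 Calu6 xenografts in female NCr-nude mice, oral dosing twice daily. Schedules: 20 mg/kg BID on days 13-32, or 50 mg/kg BID on days 11-33. Vehicle (HPMC) controls n=20, treated n=14. Tumor volume compared with controls.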

Voltage-gated inwardly rectifying potassium channel KCNH2, sequence (Q12809 whole entry): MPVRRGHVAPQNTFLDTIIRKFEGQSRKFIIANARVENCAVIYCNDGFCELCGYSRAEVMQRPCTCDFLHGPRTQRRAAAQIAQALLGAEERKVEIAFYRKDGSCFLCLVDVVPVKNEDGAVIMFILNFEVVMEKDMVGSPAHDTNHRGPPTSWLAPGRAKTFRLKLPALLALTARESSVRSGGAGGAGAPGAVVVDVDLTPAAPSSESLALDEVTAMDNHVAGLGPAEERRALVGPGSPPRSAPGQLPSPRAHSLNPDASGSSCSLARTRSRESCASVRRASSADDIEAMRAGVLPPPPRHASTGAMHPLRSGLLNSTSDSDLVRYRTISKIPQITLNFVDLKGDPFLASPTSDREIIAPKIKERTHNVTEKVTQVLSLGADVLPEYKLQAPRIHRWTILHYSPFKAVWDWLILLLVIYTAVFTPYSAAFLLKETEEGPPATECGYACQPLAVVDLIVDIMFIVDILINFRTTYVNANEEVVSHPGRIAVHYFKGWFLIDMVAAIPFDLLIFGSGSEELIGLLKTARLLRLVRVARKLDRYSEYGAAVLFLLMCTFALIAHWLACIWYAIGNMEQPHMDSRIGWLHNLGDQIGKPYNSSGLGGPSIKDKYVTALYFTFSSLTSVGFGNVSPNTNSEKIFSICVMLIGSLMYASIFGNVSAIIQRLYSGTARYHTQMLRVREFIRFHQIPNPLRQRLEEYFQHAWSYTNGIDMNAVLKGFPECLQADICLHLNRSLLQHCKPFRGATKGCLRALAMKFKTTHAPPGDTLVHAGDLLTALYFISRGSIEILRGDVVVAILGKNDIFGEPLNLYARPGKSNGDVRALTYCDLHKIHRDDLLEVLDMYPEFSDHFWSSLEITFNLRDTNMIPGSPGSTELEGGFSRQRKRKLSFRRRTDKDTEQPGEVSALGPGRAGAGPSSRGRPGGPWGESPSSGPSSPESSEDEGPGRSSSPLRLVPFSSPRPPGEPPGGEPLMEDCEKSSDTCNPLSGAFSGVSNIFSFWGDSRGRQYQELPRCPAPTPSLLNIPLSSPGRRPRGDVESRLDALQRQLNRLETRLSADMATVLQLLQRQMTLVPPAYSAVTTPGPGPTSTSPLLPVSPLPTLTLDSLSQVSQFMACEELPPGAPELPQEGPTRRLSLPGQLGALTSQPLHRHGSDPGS

Question: For `CCn1c([C@@H](C)NS(=O)(=O)c2ccc(C#N)nc2)nc2cnc(C(F)(F)F)cc21`, which Activity (Calu-6 [1]) is on record?
Answer: inactive

Question: And the bioavailability [2]?
Answer: 81%

Question: And the Activity (Mus musculus [3])?
Answer: Active

Question: And the IC50 [4]?
Answer: > 200 µM

Question: What about the “growth inhibition (GI)” value (Calu-6 [5]) of the same molecule?
Answer: inactive

Question: What about the half-life [6] of the same molecule?
Answer: 2.4 h

Question: What about the clearance [7] of the same molecule?
Answer: 2 mL/min/kg

Question: And the Cmax [8]?
Answer: 31.1 µM

Question: And the half-life [9]?
Answer: 4.9 h

Question: What about the Activity (COLO 205 [10]) of the same molecule?
Answer: inactive

Question: And the clearance [11]?
Answer: 8 mL/min/kg

Question: For `CCn1c([C@@H](C)NS(=O)(=O)c2ccc(C#N)nc2)nc2cnc(C3CC3)cc21`, which clearance [12] is on record?
Answer: 10 mL/min/kg

Question: And the Vd [13]?
Answer: 1.3 L/kg

Question: And the Activity (Mus musculus [14])?
Answer: Active

Question: And the Activity (COLO 205 [15])?
Answer: inactive

Question: And the half-life [16]?
Answer: 2.9 h

Question: And the Vd [17]?
Answer: 0.7 L/kg

Question: What about the clearance [18] of the same molecule?
Answer: 2 mL/min/kg

Question: What about the Activity (Calu-6 [19]) of the same molecule?
Answer: inactive

Question: What about the bioavailability [20] of the same molecule?
Answer: 71%

Question: What about the half-life [21] of the same molecule?
Answer: 4.6 h

Question: What about the Cmax [22] of the same molecule?
Answer: 10.7 µM

Question: And the inhibition in vivo at 50 mg/kg [23]?
Answer: 32%
